Bioassay records from PubChem.
p-CIP stab down: lowers stability of the mouse p/CIP coactivator protein; Q05BA5; F442A p/CIP-EGFP cells, EGFP fluorescence, 16 h; decrease of EGFP signal, % at 10 µM; hit rate 0.01% among 290,000; AID 1984;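 active = EGFP signal decrease of at least 30% at 10 µM or well 3 SD below plate mean, unless failing retest; inactive = the rest, including hits failing retest or dose response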
PHOSPHO1 inh: inhibitors of human PHOSPHO1 phosphatase; Q8TCT1; recombinant PHOSPHO1, absorbance phosphatase assay; inhibition, % at 13.3 µM; hit rate 1.1% among 290,000; in the data active = inhibition above about 60%
Target sequence (Q8TCT1 whole entry, looked up): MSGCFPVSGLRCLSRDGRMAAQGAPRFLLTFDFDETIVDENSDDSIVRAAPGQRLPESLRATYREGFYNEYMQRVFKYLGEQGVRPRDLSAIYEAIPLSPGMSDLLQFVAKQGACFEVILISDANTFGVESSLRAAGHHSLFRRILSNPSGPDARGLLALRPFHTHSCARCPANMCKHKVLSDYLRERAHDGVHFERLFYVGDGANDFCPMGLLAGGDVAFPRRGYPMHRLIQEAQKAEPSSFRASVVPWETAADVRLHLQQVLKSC
TbMetRS inhib: Trypanosoma brucei MetRS inhibition | purified T. brucei MetRS, ATP depletion, Kinase-Glo luminescence | inhibition, % at 11.9 µM | AID 624268 | hit rate 0.4% among 360,000;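 active = inhibition above a per-plate cutoff of the control wells' mean inhibition plus 3 SD, cut at about 5.5% in these data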
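assay system = parasite MetRS enzyme | timing = 15 min preincubation, 2 h reaction, all 25 °C | evaluation = percent inhibition relative to median high and low control wells | medium = HEPES buffer containing pyrophosphatase, BSA, spermine, DTT | compound = single dose, 11.9 µM final nominal, 0.9% final DMSO | detection = Kinase-Glo luminescence, ATP depletion format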
APOBEC3G inh: blocks human APOBEC3G single-stranded DNA deamination; hit rate 0.28% among 330,000; recombinant A3G, ssDNA deamination FAM/TAMRA fluorescence; inhibition, % at 20 µM; Q9HC16;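 active = inhibition of at least 40% at 20 µM, with no more than 30% in the related APOBEC3A deaminase screen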
APOBEC3A inh: blocks human APOBEC3A ssDNA deamination; P31941; recombinant A3A, FAM/TAMRA ssDNA deamination fluorescence; inhibition, % at 20 µM; hit rate 0.41% among 330,000; AID 493011;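 active = at least 40% inhibition at 20 µM here, with at most 30% in a related deaminase screen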
Target sequence (P31941 whole entry, looked up): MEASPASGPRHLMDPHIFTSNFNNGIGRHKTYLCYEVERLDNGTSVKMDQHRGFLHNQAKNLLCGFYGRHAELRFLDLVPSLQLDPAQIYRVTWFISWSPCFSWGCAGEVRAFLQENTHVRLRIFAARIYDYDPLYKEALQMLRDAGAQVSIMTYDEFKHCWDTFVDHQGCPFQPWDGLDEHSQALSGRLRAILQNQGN
APOBEC3A confirm: confirmation of human APOBEC3A DNA deaminase inhibitors; hit rate 63% among 1,400; recombinant A3A, ssDNA deaminase UDG fluorescence assay; AID 493151; inhibition, % at 20 µM; shares compounds with APOBEC3A inh;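 active = inhibition reaching a set limit, 80% of the first screen's cutoff, at 20 µM in any replicate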
UDG ctr A3A: inhibits UDG, flagging false APOBEC3A inhibitors. shares compounds with APOBEC3A inh. UDG counterscreen, FAM/TAMRA uracil oligo fluorescence. inhibition, % at 20 µM. 1,000 tested, under 10 active. AID 504714; call rule not given here
Large screens that a line does not name were inactive (follow-up assays come after a bar, where shown). A selection: hits, their analogues and other compounds. The true share with any hit is near 1.8%.

CCOC(=O)C1CCCN(CC(=O)Nc2cc(C)cc(C)c2)C1 (stereo not given)	APOBEC3A inh 60.1 | APOBEC3A confirm inactive
Cc1cc(C)n2c(SCC(=O)Nc3cc(S(=O)(=O)N(C)C)ccc3C)nnc2n1	APOBEC3A inh 40.1 (no result: p-CIP stab down, PHOSPHO1 inh) | APOBEC3A confirm inactive
COC(=O)CNc1nc(Cl)nc(Nc2ccc(Cl)cc2)n1	none
O=C(O)CN1C(=O)/C(=C\c2cccc(OC(=O)c3ccco3)c2)SC1=S	none
COC(=O)c1c(Sc2ccccc2)c2ccccc2n1C	APOBEC3A inh 58.3 (no result: PHOSPHO1 inh) | APOBEC3A confirm 81.7 | UDG ctr A3A inactive
Cc1c(C(=O)NC(Cc2ccccc2)c2nc3ccccc3[nH]2)cccc1[N+](=O)[O-] (stereo not given)	none
CSc1nc2sc3c(c2c(=O)n1C)CCC3	none (no result: PHOSPHO1 inh)
CCOC(=O)N1CCN(CCC(=O)Nc2cc(C)ccc2C)CC1	none
COCCN(C(=O)COC(=O)c1oc2ccc(OC)cc2c1C)c1c(N)n(Cc2ccccc2)c(=O)[nH]c1=O	none
CN1OC[C@@H]2CN3C(=O)N(c4cccc5ccccc45)c4ccccc4[C@@H]3C[C@@H]21	none (no result: p-CIP stab down, PHOSPHO1 inh, APOBEC3G inh, APOBEC3A inh)
COC(=O)N/N=C(C)\C=C\c1ccco1	APOBEC3A inh 48.8 | APOBEC3A confirm inactive
CCN1/C(=C\C(C)=O)Sc2ccc(OC)cc21	PHOSPHO1 inh 61.3, APOBEC3A inh 58.1 | APOBEC3A confirm 66.5 | UDG ctr A3A inactive
COc1ccc(C(=O)OCCN2CCCCC2)cc1	none
CCC(C)N(C(=O)c1csnn1)C(C(=O)NC(C)(C)C)c1ccccc1 (stereo not given)	APOBEC3A inh 61.6 | APOBEC3A confirm inactive | UDG ctr A3A inactive
CCN1CCN(c2ccc(S(=O)(=O)N3CCCCC3)cc2NC(=O)c2sccc2C)CC1	APOBEC3A inh 69.4 (no result: p-CIP stab down, PHOSPHO1 inh) | APOBEC3A confirm 64.2 | UDG ctr A3A inactive
COc1ccccc1NS(=O)(=O)c1cc(NC(=O)c2sccc2C)ccc1N1CCOCC1	none
O=C(CN1C(=O)NC2(CCSC2)C1=O)NCc1ccccc1 (stereo not given)	APOBEC3A inh 84.2 | APOBEC3A confirm inactive | UDG ctr A3A inactive
CCCCn1c(Cc2ccccc2)n[nH]c1=S	none
Cc1cc(C)c(C)c(S(=O)(=O)N2CCN(Cc3nc4ccccc4[nH]3)CC2)c1C	none
COc1ccc(NC(=O)c2ccc(OCC3CCCO3)cc2)cc1OC (stereo not given)	APOBEC3A inh 49.8 (no result: p-CIP stab down, PHOSPHO1 inh) | APOBEC3A confirm 36.1 | UDG ctr A3A inactive
C[n+]1ccccc1/C=C1\Sc2ccccc2N1CCO	APOBEC3A inh 98.3 | APOBEC3A confirm 92.4 | UDG ctr A3A inactive
O=C(O)c1cc(Cl)c2c(c1)OCO2	APOBEC3A inh 42.8 | APOBEC3A confirm inactive
CCC(Sc1nnnn1C)C(=O)Nc1ccc(C(C)=O)cc1 (stereo not given)	APOBEC3A inh 40.4 | APOBEC3A confirm inactive
C=CCc1cc(Cl)ccc1OC(=O)Nc1cccc(Cl)c1	none
O=c1[nH]c(N/N=C/c2cc3c(cc2[N+](=O)[O-])OCO3)nc2ccccc12	APOBEC3A inh 43.8 | APOBEC3A confirm 70.8 | UDG ctr A3A inactive
Cc1ccnc(NS(=O)(=O)c2ccc(NC(=O)C3COc4ccccc4O3)cc2)n1 (stereo not given)	none
CC(C)n1c(SCC(=O)Nc2nncs2)nnc1-c1ccco1	APOBEC3A inh 66.2 (no result: TbMetRS inhib) | APOBEC3A confirm 53.0 | UDG ctr A3A inactive
CN(C)c1ccc(O)c2c1CC1CC3C(N(C)C)C(=O)C(C(N)=O)=C(O)[C@@]3(O)C(=O)C1=C2O (stereo not given in full)	APOBEC3A inh 40.4 (no result: p-CIP stab down, PHOSPHO1 inh) | APOBEC3A confirm inactive | UDG ctr A3A inactive
O=C(CCc1nnc(CCc2ccccc2)o1)N1CCCC1c1nccs1 (stereo not given)	none
O=C(CSc1ccc(-c2ccncc2)nn1)N1CCCCC1	APOBEC3A inh 101.6 | APOBEC3A confirm inactive | UDG ctr A3A inactive
Cc1cccc(OCCNc2ncccc2[N+](=O)[O-])c1	none (no result: p-CIP stab down, PHOSPHO1 inh, APOBEC3G inh, APOBEC3A inh)
O=C1CC(O)(C(F)(F)F)Oc2c1ccc1ccccc21 (stereo not given)	none
O=C(NCc1ccco1)c1nc(-c2ccc(F)cc2)no1	APOBEC3A inh 40.1 | APOBEC3A confirm inactive | UDG ctr A3A inactive
CCN1CCN(c2ccc(S(=O)(=O)N3CCCCC3)cc2NC(=O)c2ccc([N+](=O)[O-])o2)CC1	APOBEC3A inh 53.1 (no result: p-CIP stab down, PHOSPHO1 inh) | APOBEC3A confirm 33.4
CCO[C@H]1OC(C(=O)NCc2nc3ccccc3[nH]2)=C[C@@H](C)[C@@H]1CCCO	none
CCOC(=O)c1[nH]c2ccc(OC)cc2c1NC(=O)CCN1CCC(C)CC1	PHOSPHO1 inh 71.3, APOBEC3A inh 49.2 (no result: TbMetRS inhib) | APOBEC3A confirm inactive
CCCn1ncc(CN2CCC(N3CCC(C(=O)N4CCOCC4)CC3)CC2)c1C	none
Nc1ccc2nc(CCCCCCc3nc4ccc(N)cc4[nH]3)[nH]c2c1	none
C[N+]1(CCOC(=O)C2(c3ccccc3)CCCC2)CCCCC1	APOBEC3A inh 64.0 | APOBEC3A confirm 63.3 | UDG ctr A3A inactive
CCOC(=O)C1CCCN(CCC(=O)Nc2cc(C)cc(C)c2)C1 (stereo not given)	none
C[n+]1ccc(/C=C/c2cccs2)cc1	PHOSPHO1 inh 74.5, APOBEC3A inh 52.4 | APOBEC3A confirm 54.3
Cc1ccc(OC(C)C(=O)Nc2ccc3c(c2)n(C)c(=O)n3C)c(C)c1 (stereo not given)	APOBEC3A inh 84.4 | APOBEC3A confirm inactive
COc1ccc(CN(C(=O)c2ccco2)C2CCS(=O)(=O)C2)cc1 (stereo not given)	APOBEC3A inh 72.1 | APOBEC3A confirm inactive | UDG ctr A3A inactive
COc1ccc(C(=O)OCC[N+]2(C)CCCCC2)cc1	APOBEC3A inh 64.4 | APOBEC3A confirm 78.5 | UDG ctr A3A inactive
Cc1cccc(C(=O)NNC(=O)CSc2nnc(C3CC3)n2C)c1	none
O=C(O)c1ccccc1NC(=O)C1CCN(S(=O)(=O)c2ccc3c(c2)OCCO3)CC1	none (no result: p-CIP stab down, PHOSPHO1 inh, APOBEC3G inh, APOBEC3A inh)
O=C(N/N=C/c1cc(Br)c(Br)o1)c1ccc2c(c1)OCCO2	APOBEC3A inh 75.7 | APOBEC3A confirm 49.9 | UDG ctr A3A inactive
S=c1[nH]nc(C2CCCCC2)n1/N=C/c1ccccc1	none
CCOC(=O)c1ccc(NC(=O)CNNC(=O)COc2ccccc2C)cc1	none (no result: p-CIP stab down, PHOSPHO1 inh)
CC(C[N+](C)(C)C)OC(=O)C1(c2ccccc2)CCCC1 (stereo not given)	APOBEC3A inh 44.5 | APOBEC3A confirm 65.7 | UDG ctr A3A inactive
O=c1oc(-c2ccccc2NS(=O)(=O)c2ccccc2)nc2ccccc12	APOBEC3A inh 50.2 | APOBEC3A confirm inactive | UDG ctr A3A inactive
COC(=O)c1cc(COC(=O)c2nc3nccc(C)n3n2)oc1C	none
CC(C)(C)N(NC(=O)Nc1ccc(Cl)c(Cl)c1)C(=O)c1ccccc1	APOBEC3A inh 40.3 | APOBEC3A confirm inactive
C[n+]1cnc(-c2ccccc2)cc1-c1ccccc1	APOBEC3A inh 45.0 | APOBEC3A confirm 62.3 | UDG ctr A3A inactive
N#CCC(=O)N/N=C/c1cn(Cc2ccccc2C#N)c2ccccc12	APOBEC3A inh 56.3 | APOBEC3A confirm 71.9 | UDG ctr A3A inactive
O=c1oc(-c2ccccc2NS(=O)(=O)c2ccc(F)cc2)nc2ccccc12	none
